Assay outcomes as filed in PubChem.
CHRM1 agonist: human M1 muscarinic receptor agonists, primary screen, Fluo-8 calcium fluorescence, CHO-K1 cells, HTS; Muscarinic acetylcholine receptor M1 (Homo sapiens), P11229; CHO-K1 hM1, agonist mode; 0% DMSO, 100% acetylcholine EC100; activation, % at 3 µM; 0.33% of 360,000 active;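 active = activation above the run's mean compound activation plus 3 SD, cut at about 16% in these data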;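 note: peak over basal fluorescence ratio within a 140 s kinetic read after compound addition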
CHRM1 antagonist: human M1 muscarinic receptor antagonists, primary screen, CHO-K1 cells, Fluo-8 calcium fluorescence, 1536-well; CHO-K1 hM1, ACh EC80 antagonist; inhibition, % at 3 µM; Muscarinic acetylcholine receptor M1 (Homo sapiens), P11229; 1.3% of 360,000 active;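 active = percent inhibition above its own plate's cutoff, namely the mean of that plate's compound wells plus 3 SD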;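 note: peak over basal fluorescence ratio during 140 s after agonist addition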
TAAR1 antagonist: human TAAR1 antagonists, primary screen, Fluo-8 calcium fluorescence, CHO RD-HGA16 cells | antagonist | inhibition, % at 3 µM | 1.5% of 360,000 active | Trace amine-associated receptor 1 (Homo sapiens), Q96RJ0;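 active = inhibition above a per-plate cutoff, the mean inhibition of test compounds on that plate plus 3 SD, cut at about 49% in these data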
Target sequence (Q96RJ0 whole entry, looked up): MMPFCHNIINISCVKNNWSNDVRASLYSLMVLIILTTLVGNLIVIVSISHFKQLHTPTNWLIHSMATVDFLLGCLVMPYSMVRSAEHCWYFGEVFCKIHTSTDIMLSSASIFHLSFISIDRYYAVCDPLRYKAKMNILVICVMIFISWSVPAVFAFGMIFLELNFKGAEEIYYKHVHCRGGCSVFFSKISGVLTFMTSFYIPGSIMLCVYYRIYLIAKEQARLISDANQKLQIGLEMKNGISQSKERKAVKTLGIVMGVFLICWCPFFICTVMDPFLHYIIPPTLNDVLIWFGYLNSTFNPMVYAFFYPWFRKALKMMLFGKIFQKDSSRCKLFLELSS
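Material: RD-HGA16 CHO cells with stable hTAAR1 and Gα16; Dosing: single nominal final test compound concentration of 3 µM; Schedule: seeding 17-24 h prior, 75-min 37 °C, 30-min RT dye loading; Detection: kinetic Fluo-8 calcium fluorescence measurement; Measure: % inhibition from peak post-agonist over basal fluorescence ratio; Benchmarks: vehicle and agonist controls.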
CHRM1 PAM: human M1 muscarinic receptor positive allosteric modulators, primary screen, CHO-K1 cells, Fluo-8 calcium fluorescence, 1536-well | AID 588819, 2011 | 0.088% of 360,000 active | CHO-K1 hM1, ACh EC20; 0% = ACh EC20, 100% = maximal ACh | activation, % at 3 µM; in the data active = activation above about 19%, passing the limit was not always enough
TAAR1 agonist: human TAAR1 agonists, primary screen, Fluo-8 calcium fluorescence, CHO RD-HGA16 cells; AID 624467, 2012; 0.99% of 360,000 active; activation, % at 3 µM; Trace amine-associated receptor 1 (Homo sapiens), Q96RJ0; vehicle wells 0%, saturating PEA agonist 100%;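 active = activation above the mean activation of all test compounds in the run plus 3 SD, cut at about 38% in these data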
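Signal – calcium-sensitive Fluo-8 signal, excitation 470-495, emission 515-575 nm · System – RD-HGA16 (CHO) cells co-expressing Gα16 and hTAAR1 · Incubation – 17-24 h seeding, 75 min 37 °C dye, 30 min RT · Compound dosing – 3 µM single concentration · Repeats – no replicates (n 1)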
Hits are given with their value. Hits are enriched below; roughly 3.4% of the tested compounds scored in any of these assays.

CC(C)CNc1cccc2c1S(=O)(=O)N[C@@H](Cc1ccccc1)CO2 was read as TAAR1 antagonist inactive and TAAR1 agonist inactive.
Screening COc1ccc(C(=O)/C=C/Nc2ccc(S(=O)(=O)Nc3cccc(C(C)=O)c3)cc2)cc1 returned CHRM1 agonist inactive, CHRM1 antagonist inactive, TAAR1 antagonist 56, CHRM1 PAM inactive and TAAR1 agonist inactive.
CCCN(CCC)C(=O)CC(c1ccccc1)c1ccc(C)cc1O (stereo unspecified) was read as CHRM1 agonist inactive, CHRM1 antagonist inactive, TAAR1 antagonist inactive, CHRM1 PAM inactive and TAAR1 agonist inactive.
For O=C(CCCCCn1c(=S)[nH]c2cc3c(cc2c1=O)OCO3)N1CCN(C2CCCCC2)CC1 the results were CHRM1 agonist inactive, CHRM1 antagonist 36.6, TAAR1 antagonist inactive, CHRM1 PAM inactive and TAAR1 agonist inactive.
For O=C(OCC(=O)N1CCC(c2ccccc2)=N1)c1ccc(Cl)s1 the results were CHRM1 agonist inactive, CHRM1 antagonist inactive, TAAR1 antagonist inactive, CHRM1 PAM inactive and TAAR1 agonist inactive.
Cc1ccc(-c2nn(-c3ccccc3)cc2C=C2SC(=S)N(CCS(=O)(=O)O)C2=O)cc1 was read as CHRM1 agonist inactive, CHRM1 antagonist inactive, TAAR1 antagonist inactive, CHRM1 PAM 28 and TAAR1 agonist inactive.
`Cc1c(NC(=O)COC(=O)c2cc(-c3ccc(-c4ccccc4)cc3)nc3ccccc23)c(=O)n(-c2ccccc2)n1C` gave CHRM1 agonist inactive, CHRM1 antagonist inactive, TAAR1 antagonist inactive, CHRM1 PAM inactive and TAAR1 agonist inactive.
Screening CCc1nc2ccc(C(=O)NCCCn3ccnc3)cn2c1N(C)Cc1ccc(N(C)C)cc1 returned CHRM1 agonist inactive, CHRM1 antagonist inactive, TAAR1 antagonist inactive, CHRM1 PAM inactive and TAAR1 agonist inactive.
For CCOC(=O)C1CCCN(CCC(=O)Nc2cccc(F)c2)C1 (stereo unspecified) the results were CHRM1 agonist inactive, CHRM1 antagonist inactive, TAAR1 antagonist inactive, CHRM1 PAM inactive and TAAR1 agonist inactive.
Screening Cc1cc([N+](=O)[O-])ccc1NC(=O)C(C)[n+]1ccccc1 (stereo unspecified) returned CHRM1 agonist inactive, CHRM1 antagonist 26.7, TAAR1 antagonist inactive, CHRM1 PAM inactive and TAAR1 agonist inactive.
For CCOC(=O)C1=C(COC(=O)/C=C/c2ccc(Cl)cc2)NC(=O)NC1C (stereo unspecified) the results were CHRM1 agonist inactive, CHRM1 antagonist inactive, TAAR1 antagonist inactive, CHRM1 PAM inactive and TAAR1 agonist inactive.
COc1cccc(CNC(=O)[C@H]2CCCN2C(=O)[C@H]2CCCN2C(=O)c2ccc(F)c(F)c2)c1 was read as TAAR1 antagonist inactive and TAAR1 agonist inactive.
`CN(Cc1cn(C)nc1-c1ccc(Oc2ccccc2)cc1)Cc1cnc2ccccn12` gave CHRM1 agonist inactive, CHRM1 antagonist 24, TAAR1 antagonist inactive, CHRM1 PAM inactive and TAAR1 agonist inactive.
CNc1nc(NCc2ccc(N(C)C)cc2)c2sccc2n1 was read as CHRM1 agonist inactive, CHRM1 antagonist inactive and CHRM1 PAM inactive.
Screening COc1ccc(N2C(=O)[C@@H]3[C@H](C2=O)[C@H]2c4ccccc4C=CN2[C@@H]3C(=O)Nc2ccccc2)cc1 returned CHRM1 agonist 50, CHRM1 antagonist inactive, TAAR1 antagonist inactive, CHRM1 PAM inactive and TAAR1 agonist inactive.
Screening O=c1cc(O)c(-c2ccc(Cl)cc2)c(Cl)[nH]1 returned CHRM1 agonist inactive, CHRM1 antagonist inactive, TAAR1 antagonist inactive, CHRM1 PAM inactive and TAAR1 agonist inactive.
C/C(=N\NC(=O)c1ccc(N/N=C(\C)c2ccc(O)cc2)cc1)c1ccc(O)cc1 was read as CHRM1 agonist inactive, CHRM1 antagonist inactive, TAAR1 antagonist 56.5, CHRM1 PAM inactive and TAAR1 agonist inactive.
For Nc1cccc(-c2cn(-c3cc4cc(C#CC5(O)CCCCC5)ccc4oc3=O)nn2)c1 the results were CHRM1 agonist inactive, CHRM1 antagonist inactive, TAAR1 antagonist 58, CHRM1 PAM inactive and TAAR1 agonist inactive.
`CC(=O)C1=C(C)N(Cc2ccc(Cl)cc2)C(=S)NC1c1cccc(Br)c1` (stereo unspecified) gave TAAR1 antagonist inactive and TAAR1 agonist inactive.
COc1ccc(/C=N\NC(=O)c2ccc(F)cc2)cc1COc1cc(F)ccc1[N+](=O)[O-] was read as CHRM1 agonist inactive, CHRM1 antagonist inactive, TAAR1 antagonist 53.4, CHRM1 PAM inactive and TAAR1 agonist inactive.
`COC1CCN(Cc2c(C(=O)N3C[C@@H](C)O[C@@H](C)C3)nc3ccc(Cl)cn23)CC1` gave CHRM1 agonist inactive, CHRM1 antagonist inactive, TAAR1 antagonist inactive, CHRM1 PAM inactive and TAAR1 agonist inactive.
`CCN1CCN(c2ncc(C(=O)Nc3cc(Cl)c(OC)cc3OC)c3ccccc23)CC1` gave CHRM1 agonist inactive, CHRM1 antagonist 34, TAAR1 antagonist inactive, CHRM1 PAM inactive and TAAR1 agonist inactive.
COc1ccc(OC2C(=O)N(Cc3ccc4c(c3)OCO4)C2c2sccc2C)cc1 (stereo unspecified) was read as CHRM1 agonist inactive, CHRM1 antagonist inactive, TAAR1 antagonist 50, CHRM1 PAM inactive and TAAR1 agonist inactive.
CC(C)C[C@H]1CNC(=S)N1CC1CCN(CC2CCC(C(C)(C)C)CC2)CC1 (stereo partly specified) was read as CHRM1 agonist inactive, CHRM1 antagonist 76, TAAR1 antagonist inactive, CHRM1 PAM inactive and TAAR1 agonist inactive.
Screening CC1CCCC(C)N1C(=O)c1ccccc1 (stereo unspecified) returned TAAR1 antagonist inactive and TAAR1 agonist inactive.
COc1ccccc1CNc1nc(Nc2cccc(-c3cnco3)c2)c2sccc2n1 was read as CHRM1 agonist inactive, CHRM1 antagonist inactive, TAAR1 antagonist 76, CHRM1 PAM inactive and TAAR1 agonist inactive.
Screening C[C@@H]1COc2cccc(NCCO)c2S(=O)(=O)N1 returned TAAR1 antagonist inactive and TAAR1 agonist inactive.
`Cc1cn([C@@H](CCCCNC(=O)OC(C)(C)C)C(=O)NCCCCCCCCCCC(=O)N2CCN(C(=O)OC(C)(C)C)CC2)nn1` gave CHRM1 agonist inactive, CHRM1 antagonist 44 and CHRM1 PAM inactive.
For COc1ccc(NS(=O)(=O)c2ccc(-c3coc(C)n3)cc2)cc1 the results were CHRM1 agonist inactive, CHRM1 antagonist inactive, TAAR1 antagonist inactive, CHRM1 PAM inactive and TAAR1 agonist inactive.
CC(C)=CCc1c(O)ccc2c1OC(c1ccc(O)c(O)c1)CC2=O (stereo unspecified) was read as CHRM1 agonist inactive, CHRM1 antagonist inactive, TAAR1 antagonist 57, CHRM1 PAM inactive and TAAR1 agonist inactive.
Screening COc1ccccc1CCNC(=O)C(=O)NCC1OCCN1S(=O)(=O)c1ccc(F)cc1 (stereo unspecified) returned CHRM1 agonist inactive, CHRM1 antagonist inactive, TAAR1 antagonist inactive, CHRM1 PAM inactive and TAAR1 agonist 39.
